HCV NS3 hel inh = inhibitors of HCV NS3 helicase, primary screen, biochemical, Cy5 molecular beacon fluorescence. NS3 helicase DNA unwinding. AID 1800, 2009. inhibition, % at 10.9 µM. Hepatitis C virus NS3 helicase. 290,000 tested, 0.56% active;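 active means inhibition above the mean of all tested compounds plus 3 SD, set per campaign, cut at about 35% in these data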;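 further: 0% = DMSO wells and 100% = thioflavine S control wells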
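assay system = NS3 helicase fragment of HCV | buffer or medium = MOPS pH 6.5, MgCl2, DTT, Tween20, BSA | timing = 60 min unwinding reaction at 25 °C after ATP addition | signal = Cy5 beacon fluorescence read at start and 1 h | read-out basis = % inhibition of unwinding | control set = low DMSO, high thioflavine S at 110 µM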
core dimer inh = inhibitors of HCV core protein dimerization, primary screen, biochemical, TR-FRET, high-throughput. 300,000 tested, 0.33% active. TR-FRET GST/Flag-core106 dimerization, 1536-well. inhibition, % at 5 µM;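 active means inhibition above the mean of all tested compounds plus 3 SD, set per screening campaign, cut at about 45% in these data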
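Assay system – GST-tagged and Flag-tagged HCV core protein residues 1-106 · Quantity – core106 proteins, GST 13.5 nM and Flag 17 nM · Benchmarks – unlabelled core106 and no-GST-core106 wells · Read-out basis – percent inhibition of core106 dimerization signal · Detection – time-resolved FRET, ex 340 nm, em 617 and 671 nm · Schedule – 4 h at 22.5 °C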
UBC9 SUMO inh = inhibitors of in vitro SUMOylation cascade, primary screen, biochemical, HTRF, uHTS. SUMO-conjugating enzyme UBC9 (Homo sapiens), P63279. HTRF SUMOylation assay, SAE1/SAE2 + UBC9. inhibition, % at 35 µM. 290,000 tested, 0.36% active; in the data active means inhibition above about 50%, passing the limit was not always enough
Target sequence (P63279 whole entry, looked up): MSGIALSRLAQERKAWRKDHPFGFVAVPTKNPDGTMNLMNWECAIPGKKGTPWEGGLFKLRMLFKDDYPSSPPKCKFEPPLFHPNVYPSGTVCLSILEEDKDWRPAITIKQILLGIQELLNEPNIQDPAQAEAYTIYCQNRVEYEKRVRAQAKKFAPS
VIM-2 inh = VIM-2 metallo-beta-lactamase inhibitors, primary screen, biochemical, epi-absorbance readout, Pseudomonas aeruginosa enzyme. inhibition, % at 5.6 µM. purified VIM-2, nitrocefin hydrolysis, epi-absorbance fluorescence. 290,000 tested, 0.89% active. AID 1527, 2009;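 active means inhibition above the mean of all tested compounds plus 3 SD, cutoff set per screening run, cut at about 7.5% in these data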;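 further: red hydrolysis product quenches plate fluorescence so inhibitors raise well fluorescence; 0% = enzyme with DMSO and 100% = DMSO without enzyme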
IMP-1 inh = IMP-1 metallo-beta-lactamase inhibitors, primary screen, biochemical, epi-absorbance readout, Pseudomonas aeruginosa enzyme | metallo-beta-lactamase IMP-1 (Pseudomonas aeruginosa) | purified IMP-1, nitrocefin hydrolysis, epi-absorbance fluorescence | inhibition, % at 5.6 µM | 290,000 tested, 0.45% active;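 active means inhibition above the mean plus 3 SD of all compounds in the same screening run, cut at about 4.5% in these data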;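 further: 0% = IMP-1 with DMSO and 100% = DMSO wells lacking enzyme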
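system = purified recombinant IMP-1 beta-lactamase | amount = 0.2 nM IMP-1, as dispensed | medium = HEPES buffer pH 7.1 with ZnSO4 and Brij 35 | times = 25 °C, 15 min preincubation, 25 min reaction | detection = plate fluorescence quenching by hydrolysis product, ex 480/em 530 nm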
PHOSPHO1 block = PubChem AID 1565; recombinant PHOSPHO1, absorbance phosphatase assay; inhibition, % at 13.3 µM; 290,000 tested, 1.1% active; in the data active means inhibition above about 60%
Target sequence (Q8TCT1 whole entry, looked up): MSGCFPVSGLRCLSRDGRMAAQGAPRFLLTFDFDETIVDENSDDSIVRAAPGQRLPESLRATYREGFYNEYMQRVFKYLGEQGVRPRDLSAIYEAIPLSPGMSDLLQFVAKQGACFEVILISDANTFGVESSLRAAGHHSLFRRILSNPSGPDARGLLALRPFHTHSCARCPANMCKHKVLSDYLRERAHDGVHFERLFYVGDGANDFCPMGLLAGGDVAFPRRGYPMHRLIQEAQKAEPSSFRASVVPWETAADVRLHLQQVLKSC
* = called active by the depositor; x = no result shown. Hits are enriched below; roughly 3.1% of the tested compounds scored in any of these assays.

SMILES | HCV NS3 hel inh | core dimer inh | UBC9 SUMO inh | VIM-2 inh | IMP-1 inh | PHOSPHO1 block
Oc1ccc(/C=N/Nc2cccc3cccnc23)c(O)c1 | 15 | -26 | 16 | 0 | -2 | -17
CCCn1c(SCC(=O)c2cc(C)ccc2C)n[nH]c1=O | 3 | 2 | 5 | -4 | -4 | 94*
COCCNC(=O)c1c(N)n(CCCn2ccnc2)c2nc3ccccc3nc12 | 33 | -2 | 87* | 7 | -1 | 12
COc1ccc(-n2c(N)c(C(=O)NCC3CCCO3)sc2=S)cc1 (stereo unspecified) | 7 | -2 | 13 | -4 | -7 | 39
O=C(O)c1ccccc1C(=O)N1N=C2/C(=C/c3cccc([N+](=O)[O-])c3)CCCC2C1c1cccc([N+](=O)[O-])c1 (stereo unspecified) | 29 | 34 | 23 | -1 | -1 | 4
CCN(CC)S(=O)(=O)c1cccc(NC(=O)CNc2cccc(S(=O)(=O)N3CCOCC3)c2)c1 | x | 0 | x | x | x | x
CCCCC[C@H]1CN(Cc2ccc(OC)cc2)C(=O)[C@@H]1CC(=O)NCc1ccccc1 | 6 | 5 | -4 | -2 | -2 | -2
COc1ccccc1N(Cc1cc(=O)[nH]c2ccccc12)C(=O)c1ccc([N+](=O)[O-])cc1 | 25 | 6 | 0 | 0 | 1 | 39
COc1ccc(NC(=O)CN(C)C(=O)c2cc3c(s2)CCCCC3)cc1 | -19 | 8 | -7 | -2 | -3 | 8
O=C(Nc1ccc(N2C(=O)C3C4C=CC(C4)C3C2=O)cc1)Nc1cccnc1 (stereo unspecified) | -10 | -3 | 56* | 2 | -1 | -3
O=C1C2C3C=CC(C3)C2C(=O)N1c1ccncc1 (stereo unspecified) | 8 | 0 | 26 | 0 | -2 | 33
Cc1csc(NC(=O)CN(C)S(=O)(=O)c2cccc3cccnc23)n1 | 6 | -2 | 44 | -4 | -2 | 38
Cc1c(OCC(=O)N2CCC(C(=O)O)CC2)ccc2c3c(c(=O)oc12)CCC3 | 13 | 3 | -4 | 9.9* | -3 | 34
COc1ccc(OCCC(=O)OCC(=O)NCc2ccc(F)cc2)cc1 | -3 | -1 | -16 | -2 | -2 | -10
COc1ccc(NC(C)=O)cc1S(=O)(=O)NC1CCSc2ccccc21 (stereo unspecified) | -1 | 6 | 8 | -2 | -2 | 36
O=C(Cc1ccc(S(=O)(=O)N2CCOCC2)s1)Nc1ccc(N2CCOCC2)cc1 | 1 | 9 | -5 | -4 | -3 | -72
O=C(O)c1cc(-c2ccco2)nc2ccccc12 | 20 | -4 | 20 | -3 | -4 | 20
OCCCNc1c2ccccc2nc2ccccc12 | 22 | 2 | 15 | 8.3* | -1 | x
O=C(Nc1ccc(Cl)cc1)N1CCN(C(=O)C2CCCO2)CC1 (stereo unspecified) | 1 | -7 | 19 | -2 | -3 | 63*
Cc1cc(S(=O)(=O)NCCCN2CCOCC2)c(Cl)cc1Cl | -5 | 4 | 7 | -1 | -1 | 19
CCOC(=O)C1=C(C)Nc2nc(=S)[nH]n2C1c1ccc(Cl)cc1 (stereo unspecified) | 12 | x | 0 | -5 | -2 | 97*
COc1cccc(NC(=O)CCC2CCN(C(=O)c3cncs3)CC2)c1 | 10 | -15 | 7 | 0 | 1 | 3
Nc1nc(Nc2cccc(F)c2)nc(N2CCOCC2)c1[N+](=O)[O-] | -4 | -6 | 11 | 1 | -3 | 14
CN(C)CCCN1C(=O)c2oc3ccc(Cl)cc3c(=O)c2C1c1cccnc1 (stereo unspecified) | -12 | 3 | -9 | 1 | 6.4* | -1
CCOCc1cnc(C)nc1NCC(=O)c1c(C)[nH]c2ccc(OC)cc12 | 2 | -1 | -8 | 0 | -3 | 64*
SMILES | HCV NS3 hel inh | core dimer inh | UBC9 SUMO inh | VIM-2 inh | IMP-1 inh | PHOSPHO1 block
CCC(=O)c1ccccc1OCCCCn1cncn1 | 2 | -3 | 25 | 0 | 8.4* | 30
COc1ccc(CNC(=O)COC(=O)[C@H](Cc2c[nH]c3ccccc23)NC(=O)c2cccs2)cc1 | -5 | 6 | -24 | -1 | -3 | -1
c1cncc(-c2ccnc3ncnn23)c1 | 3 | 3 | -1 | -1 | -3 | 4
N#CC1=C(N)OC2=C(CC/C2=C\c2ccc(F)cc2)C1c1ccc(F)cc1 (stereo unspecified) | 23 | 52* | 14 | -1 | 2 | 12
CCN1CCN(c2ccc(NC(=O)c3ccc4c(c3)[nH]c(=O)n4Cc3ccc(OC)cc3)cc2)CC1 | -71 | -18 | 25 | 11* | -2 | 3
CCC(=O)N1CCN(c2ccc(NC(=O)c3ccccc3)cc2)CC1 | -2 | 3 | 10 | -2 | -2 | 63*
O=C(/C=C(\O)c1ccc(Cl)cc1)C(=O)NNC(=O)C(O)(c1ccccc1)c1ccccc1 | 54* | 15 | -3 | -5 | -5 | 7
Cn1nnc2cc(NC(=O)Nc3cccc(C(F)(F)F)c3)ccc21 | -13 | -21 | 1 | -3 | -6 | 6
Cc1cc(F)ccc1S(=O)(=O)NCC1CC2CCC1C2 (stereo unspecified) | 11 | -12 | 9 | -1 | -2 | 48
CC(C)(C)c1ccc(-c2nc(C=O)c3ccccn23)cc1 | -8 | 9 | -23 | -2 | -3 | 5
CC1CCN(Cc2c(C(=O)N/N=C/c3cc(Br)ccc3O)nnn2-c2nonc2N)CC1 | -10 | 29 | 76* | -3 | -2 | 32
CCCc1c(C(=O)N/N=C/c2cccc3ccccc23)nnn1-c1nonc1N | 24 | 4 | 13 | -3 | -3 | 62*
CC(=O)Nc1ccc(S(=O)(=O)N2CCN(S(=O)(=O)N3CCC(C)CC3)CC2)cc1 | -10 | 4 | 4 | 0 | -3 | 22
Cc1ccnc(SCC(=O)NC2CC2)n1 | 0 | 3 | 16 | -4 | -3 | 22
COc1ccc(NC(=O)CN2CCN(S(=O)(=O)N3CCCCCC3)CC2)cc1 | -1 | 10 | 7 | -2 | -2 | 32
COc1ccccc1NC(=O)Cn1cnc2sc(C(=O)Nc3cc(OC)c(OC)c(OC)c3)c(C)c2c1=O | -5 | -2 | 0 | -1 | -2 | 42
CC(=O)NC1C(OCc2ccccc2)OC2COC(c3ccccc3)OC2C1OCC(=O)O (stereo unspecified) | 0 | -4 | -2 | -6 | -4 | 28
C=CCn1c(N)c(C(=O)Nc2ccccc2)c2nc3ccccc3nc21 | -8 | 2 | 91* | 1 | -1 | 24
O=C(NC1CCS(=O)(=O)C1)/C(=C/c1ccc(Cl)cc1)NC(=O)c1ccccc1 (stereo unspecified) | 1 | -8 | -7 | -2 | -2 | 181*

Screening results: PubChem, several laboratories
